Test [1] deals with MCF7. The test can be described thus: Cytotoxicity against human MCF7 cells assessed as reduction in cell viability after 24 hrs by MTT assay. It counts as functional, cell-based. The following applies: MCF7, 24 h. In short, it runs like this:
(§1)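 15,000 exponential-phase cells per well were seeded and incubated 24 h, then exposed to a range of test concentrations. Medium alone served as the negative control and doxorubicin as the positive control. MTT (5 mg/mL stock) was added for a further 4 h, and the formazan was dissolved in DMSO. Percent inhibition versus control was calculated, and IC50 was taken from the dose–inhibition curve. Each experiment was run three times.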
For orientation: Tetrazolium assays rely on reduction of a dye to a coloured formazan, in cell work by metabolically active cells.

The nature of test [2]: Cytotoxicity against human HT1080 cells assessed as reduction in cell viability after 24 hrs by MTT assay. It counts as functional, cell-based. The following applies: HT-1080, 24 h. The method, boiled down:
as §1

The test system of a further test is A549. The test can be described thus: Cytotoxicity against human A549 cells assessed as reduction in cell viability after 24 hrs by MTT assay. It counts as functional, cell-based. The following applies: A549, 24 h. The method, boiled down: as §1
In the next test the test system is HT-29. Put plainly: Cytotoxicity against human HT-29 cells assessed as reduction in cell viability after 24 hrs by MTT assay. It counts as functional, cell-based. Conditions: HT-29, 24 h. The method, boiled down:
as §1

For test [3], the system named is MCF7. Put plainly: Ratio of doxorubicin IC50 to compound IC50 for human MCF7 cells assessed as reduction in cell viability after 24 hrs by MTT assay. It counts as functional.

The results in this text go back to ChEMBL document CHEMBL3232930, “One-pot, four-component synthesis of novel cytotoxic agents 1-(5-aryl-1,3,4-oxadiazol-2-yl)-1-(1H-pyrrol-2-yl)methanamines” (Eur J Med Chem, 2014).

Broadly, the IC50 is the concentration needed to halve the response being measured. Consider `Cc1ccc(-c2nnc(C(NCc3ccccc3)c3ccc[nH]3)o2)cc1` (stereo not drawn), for which the IC50 with MCF7 [1] stood at 1120 µM; in test [2] it was 909 µM; in the test with A549, 744 µM; in the test on HT-29 it was 249 µM.
Turning to `COc1ccc(CNC(c2ccc[nH]2)c2nnc(-c3ccccc3)o2)cc1` (stereo not drawn), the IC50 in the test on MCF7 [1] was 142 µM; in test [2] it was 175 µM; in the test with A549, 278 µM; in the test on HT-29, 286 µM.
As to `Clc1ccc(-c2nnc(C(NCc3ccccc3)c3ccc[nH]3)o2)cc1Cl` (stereo not drawn), the IC50 in the test with MCF7 [1] came out at 13.9 µM; in test [2] it was 15.2 µM; in the test with A549, 25.5 µM; with HT-29, 41.7 µM.
Taken in the same sequence, the figures for `Brc1ccc(-c2nnc(C(NCc3ccccc3)c3ccc[nH]3)o2)cc1` (stereo not drawn) were 96.6 µM, 70.6 µM, 87.2 µM and 58.3 µM.
The matching figures for `COc1ccc(-c2nnc(C(NCc3ccccc3)c3ccc[nH]3)o2)c(OC)c1` (stereo not drawn): 471 µM, 418 µM, 296 µM and 392 µM.
In the case of `Cc1ccc(CNC(c2ccc[nH]2)c2nnc(-c3ccc(Br)cc3)o2)cc1` (stereo not drawn), the IC50 in the test on MCF7 [1] is 4.3 µM; in test [2], 51.9 µM; in the test on A549, 53.9 µM; in the test with HT-29 it was 49.5 µM. The “Ratio IC50” value in the test on MCF7 [3] was 4.
Regarding `Clc1ccc(CNC(c2ccc[nH]2)c2nnc(-c3ccc(Br)cc3)o2)cc1Cl` (stereo not drawn), the IC50 is 31 µM in the test on MCF7 [1], 45.3 µM in test [2], 17.3 µM with A549 and 20 µM in the test on HT-29.
As to `Clc1ccc(-c2nnc(C(NCc3ccccc3)c3ccc[nH]3)o2)cc1` (stereo not drawn), the IC50 with MCF7 [1] came out at 46.2 µM; in test [2], 41 µM; in the test on A549, 73.8 µM; with HT-29 it was 54.5 µM.
The matching figures for `Fc1cc(-c2nnc(C(NCc3ccccc3)c3ccc[nH]3)o2)c(Cl)cc1Cl` (stereo not drawn): 21.7 µM, 25.6 µM, 27.5 µM and 20 µM.
The matching figures for `COc1ccccc1CNC(c1ccc[nH]1)c1nnc(-c2ccccc2)o1` (stereo not drawn): 441 µM, 278 µM, 362 µM and 392 µM.
Taken in the same sequence, the figures for `COc1cccc2c1C(=O)c1c(O)c3c(c(O)c1C2=O)C[C@@](O)(C(=O)CO)C[C@@H]3O[C@H]1C[C@H](N)[C@H](O)[C@H](C)O1` [DOXORUBICIN] were 16.9 µM, 15.4 µM, 13.6 µM and 16 µM.
As for `Cc1cccc(-c2nnc(C(NCc3ccccc3)c3ccc[nH]3)o2)c1` (stereo not drawn), the IC50 in the test with MCF7 [1] stood at 480 µM; in test [2], 311 µM; in the test with A549 it was 430 µM; in the test with HT-29, 202 µM.
Taken in the same sequence, the figures for `c1ccc(CNC(c2ccc[nH]2)c2nnc(-c3ccccc3)o2)cc1` (stereo not drawn) were 216 µM, 231 µM, 187 µM and 198 µM.
The matching figures for `COc1ccc(-c2nnc(C(NCc3ccccc3)c3ccc[nH]3)o2)cc1` (stereo not drawn): 460 µM, 170 µM, 326 µM and 344 µM.
For the compound `COc1ccc(-c2nnc(C(NCc3ccc(F)cc3)c3ccc[nH]3)o2)cc1` (stereo not drawn), the IC50 was found to be 28.9 µM in the test on MCF7 [1], 14.7 µM in test [2], 52.8 µM in the test with A549 and 39.4 µM with HT-29.
Taken in the same sequence, the figures for `COc1ccc(CNC(c2ccc[nH]2)c2nnc(-c3cccc(Cl)c3)o2)cc1` (stereo not drawn) were 41.7 µM, 84.6 µM, 77.5 µM and 95.6 µM.
Taken in the same sequence, the figures for `Clc1cccc(-c2nnc(C(NCc3ccccc3)c3ccc[nH]3)o2)c1` (stereo not drawn) were 56.7 µM, 41.1 µM, 62.2 µM and 48.3 µM.
Taken in the same sequence, the figures for `Clc1cccc(-c2nnc(C(NCc3ccc(Cl)c(Cl)c3)c3ccc[nH]3)o2)c1` (stereo not drawn) were 19 µM, 25.1 µM, 13.3 µM and 18 µM.
